Measured values reported in ChEMBL document CHEMBL1671748, “Subinhibitory concentrations of protein synthesis-inhibiting antibiotics promote increased expression of the agr virulence regulator and production of phenol-soluble modulin cytolysins in community-associated methicillin-resistant Staphylococcus aureus” (2010).
In brackets after ≈: the same amount, converted by molar mass. Activity calls are given as the source filed them. The rule behind the calls is not given here.

Columns and labels:
Staphylococcus aureus [1] = experiment: Decrease in delta toxin levels in Staphylococcus aureus Sanger 252 at subinhibitory concentrations after 24 hrs by RP-HPLC/ESI- MS; assay type: functional, organism-based
Procedure, shortened: (§1)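 Antibiotic at a subinhibitory concentration was added at inoculation (1:100 from precultures) into 1 ml tryptic soy broth and shaken 24 h at 200 rpm. Peptides in culture filtrates were quantified by RP-HPLC/ESI-MS in triplicate. Each concentration started at 1/10 of the published MIC and was adjusted to give minimal growth effect, judged by OD600.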

Staphylococcus aureus [2] = experiment: Decrease in PSMbeta1 levels in Staphylococcus aureus USA300 at subinhibitory concentration after 24 hrs by RP-HPLC/ESI-MS; assay type: functional, organism-based
Procedure, shortened: (§2)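 Antibiotic was added at inoculation (1:100 from preculture) into tryptic soy broth, with an antibiotic-free control, and shaken at 200 rpm for 24 h. Sub-inhibitory levels started at 1/10 of published MICs and were adjusted to give minimal growth effect, with growth tracked by OD600. PSMs in culture filtrates were quantified in triplicate by RP-HPLC/ESI-MS and reported as mean ± SD.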

Staphylococcus aureus [3] = experiment: Decrease in delta toxin levels in Staphylococcus aureus USA300 at subinhibitory concentrations after 24 hrs by RP-HPLC/ESI- MS; assay type: functional, organism-based; procedure, shortened: as §1
Staphylococcus aureus [4] = experiment: Decrease in PSMbeta1 levels in Staphylococcus aureus Sanger 252 at subinhibitory concentrations after 24 hrs by RP-HPLC/ESI- MS; assay type: functional, organism-based; procedure, shortened: as §2
Staphylococcus aureus [5] = experiment: Antimicrobial activity against community-associated methicillin-resistant Staphylococcus aureus Sanger 252; assay type: functional
Staphylococcus aureus [6] = experiment: Antimicrobial activity against community-associated methicillin-resistant Staphylococcus aureus USA300; assay type: functional
Staphylococcus aureus [7] = experiment: Increase in PSMalpha levels in Staphylococcus aureus USA300 at subinhibitory concentrations after 24 hrs by RP-HPLC/ESI- MS; assay type: functional, organism-based; procedure, shortened: as §2
[8] = target: T1, Accessory gene regulator protein A (Staphylococcus aureus) (UniProt P0A0I7); experiment: Activity of Quorum sensing agr in community-associated methicillin-resistant Staphylococcus aureus USA300 assessed as PSMbeta expression after 8 hrs by qRT-PCR
T1 sequence (whole entry): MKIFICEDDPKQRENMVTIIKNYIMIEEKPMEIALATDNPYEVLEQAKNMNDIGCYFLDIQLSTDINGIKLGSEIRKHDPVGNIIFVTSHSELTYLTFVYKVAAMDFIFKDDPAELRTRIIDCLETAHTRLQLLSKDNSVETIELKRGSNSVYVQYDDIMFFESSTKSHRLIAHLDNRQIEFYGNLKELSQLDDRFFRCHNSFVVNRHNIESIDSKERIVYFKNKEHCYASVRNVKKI
Procedure, shortened: (§3)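 LAC (USA300) was grown 8 h in shaken 125-ml flasks with antibiotic at a subinhibitory concentration. psmα and psmβ transcripts were quantified by qRT-PCR, with gyrB transcript as control, in parallel with RNAIII as the agr read-out. Run in triplicate; means ± SD.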

[9] = target: T1, Accessory gene regulator protein A (Staphylococcus aureus); experiment: Activity of Quorum sensing agr in community-associated methicillin-resistant Staphylococcus aureus USA300 assessed as PSMalpha expression after 8 hrs by qRT-PCR; procedure, shortened: as §3
Staphylococcus aureus [10] = experiment: Decrease in PSMalpha levels in Staphylococcus aureus USA300 at subinhibitory concentration after 24 hrs by RP-HPLC/ESI-MS; assay type: functional, organism-based; procedure, shortened: as §1
Staphylococcus aureus [11] = experiment: Decrease in PSMalpha levels in Staphylococcus aureus Sanger 252 at subinhibitory concentrations after 24 hrs by RP-HPLC/ESI- MS; assay type: functional, organism-based; procedure, shortened: as §2
Staphylococcus aureus [12] = experiment: Increase in PSMalpha levels in Staphylococcus aureus Sanger 252 at subinhibitory concentrations after 24 hrs by RP-HPLC/ESI- MS; assay type: functional, organism-based; procedure, shortened: as §1

SMILES | Activity (Staphylococcus aureus [1]) | Activity (Staphylococcus aureus [2]) | Activity (Staphylococcus aureus [3]) | Activity (Staphylococcus aureus [4]) | MIC (Staphylococcus aureus [5]) | MIC (Staphylococcus aureus [6]) | Activity (Staphylococcus aureus [7]) | Activity [8] | Activity [9] | Activity (Staphylococcus aureus [10]) | Activity (Staphylococcus aureus [11]) | Activity (Staphylococcus aureus [12])
CN[C@H](CC(C)C)C(=O)N[C@H]1C(=O)N[C@@H](CC(N)=O)C(=O)N[C@H]2C(=O)N[C@H]3C(=O)N[C@H](C(=O)N[C@H](C(=O)O)c4cc(O)cc(O)c4-c4cc3ccc4O)[C@H](O)c3ccc(c(Cl)c3)Oc3cc2cc(c3O[C@@H]2O[C@H](CO)[C@@H](O)[C@H](O)[C@H]2O[C@H]2C[C@](C)(N)[C@H](O)[C@H](C)O2)Oc2ccc(cc2Cl)[C@H]1O | inactive | Active | inactive | Active | – | – | – | – | – | – | – | –
O=C(O)c1cn(C2CC2)c2cc(N3CCNCC3)c(F)cc2c1=O [CIPROFLOXACIN] | inactive | Active | inactive | Active | > 16 µg/mL | 2 µg/mL (≈ 6.04 µM) | – | – | – | – | – | –
CCC[C@@H]1C[C@@H](C(=O)N[C@@H]([C@H]2O[C@H](SC)[C@H](O)[C@@H](O)[C@H]2O)[C@H](C)Cl)N(C)C1 [CLINDAMYCIN] | inactive | Active | inactive | Active | > 4 µg/mL | 0.12 µg/mL (≈ 0.282 µM) | Active | Active | Active | – | – | –
CC[C@H]1OC(=O)[C@H](C)[C@@H](O[C@H]2C[C@@](C)(OC)[C@@H](O)[C@H](C)O2)[C@H](C)[C@@H](O[C@@H]2O[C@H](C)C[C@H](N(C)C)[C@H]2O)[C@](C)(O)C[C@@H](C)C(=O)[C@H](C)[C@@H](O)[C@]1(C)O [ERYTHROMYCIN] | inactive | Active | inactive | Active | > 8 µg/mL | > 8 µg/mL | Active | – | – | – | – | –
CC(=O)NC[C@H]1CN(c2ccc(N3CCOCC3)c(F)c2)C(=O)O1 [LINEZOLID] | inactive | Active | inactive | Active | 1 µg/mL (≈ 2.96 µM) | – | Active | – | – | – | – | –
C/C(=C\C(=O)OCCCCCCCCC(=O)O)C[C@@H]1OC[C@H](C[C@@H]2O[C@H]2[C@@H](C)[C@H](C)O)[C@@H](O)[C@H]1O [MUPIROCIN] | Active | Active | inactive | Active | 0.25 µg/mL (≈ 0.499 µM) | 0.12 µg/mL (≈ 0.24 µM) | – | – | – | inactive | Active | –
Cc1onc(-c2ccccc2)c1C(=O)N[C@@H]1C(=O)N2[C@@H]1SC(C)(C)[C@@H]2C(=O)O [OXACILLIN] | inactive | Active | Active | Active | > 16 µg/mL | > 16 µg/mL | – | inactive | inactive | Active | – | inactive
CO[C@H]1/C=C/O[C@@]2(C)Oc3c(C)c(O)c4c(O)c(c(/C=N/N5CCN(C)CC5)c(O)c4c3C2=O)NC(=O)/C(C)=C\C=C\[C@H](C)[C@H](O)[C@@H](C)[C@@H](O)[C@@H](C)[C@H](OC(C)=O)[C@@H]1C [RIFAMPIN] | inactive | Active | inactive | Active | 0.004 µg/mL (≈ 0.00486 µM) | 0.004 µg/mL (≈ 0.00486 µM) | – | – | – | – | – | –
Cc1cc(NS(=O)(=O)c2ccc(N)cc2)no1 [SULFAMETHOXAZOLE] | – | – | – | – | 4.75 µg/mL (≈ 18.8 µM) | 4.75 µg/mL (≈ 18.8 µM) | – | – | – | – | – | –
CN(C)[C@@H]1C(O)=C(C(N)=O)C(=O)[C@@]2(O)C(O)=C3C(=O)c4c(O)cccc4[C@@](C)(O)[C@H]3C[C@@H]12 [TETRACYCLINE] | inactive | Active | inactive | Active | 1 µg/mL (≈ 2.25 µM) | 1 µg/mL (≈ 2.25 µM) | Active | Active | Active | – | – | –
COc1cc(Cc2cnc(N)nc2N)cc(OC)c1OC [TRIMETHOPRIM] | – | – | – | – | 0.25 µg/mL (≈ 0.861 µM) | 0.25 µg/mL (≈ 0.861 µM) | – | – | – | – | – | –
